The values that follow come from ChEMBL document CHEMBL4325855 (Eur J Med Chem, 2019).

Calls of active or inactive are those of the source. The calls are words filed in the database; no cut-off is given here.

For series [1], the target named is T1, Mitogen-activated protein kinase 8 (Homo sapiens, UniProt P45983). The series can be described thus: Binding affinity to human full-length JNK1 (M1 to Q384 residues) expressed in HEK293 cells at <40 uM after 1 hr by Kinomescan method. Type of series: cell-based. The method, boiled down: (§1)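 Competition binding on a phage-display/cell-expressed kinase platform; each compound incubated with kinase 1 h at room temperature. Unbound kinase was captured on an immobilized affinity ligand and quantified by qPCR. […] N.A. means no inhibition below 40 µM.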

The target of series [2] is T2, Mitogen-activated protein kinase 9 (Homo sapiens, UniProt P45984). The series can be described thus: Binding affinity to human full-length JNK2 (M1 to Q382 residues) expressed in HEK293 cells at <40 uM after 1 hr by Kinomescan method. Type of series: cell-based. Put shortly:
as §1
Target sequence in this assay (P45984 whole entry, looked up, the tested form may be a part): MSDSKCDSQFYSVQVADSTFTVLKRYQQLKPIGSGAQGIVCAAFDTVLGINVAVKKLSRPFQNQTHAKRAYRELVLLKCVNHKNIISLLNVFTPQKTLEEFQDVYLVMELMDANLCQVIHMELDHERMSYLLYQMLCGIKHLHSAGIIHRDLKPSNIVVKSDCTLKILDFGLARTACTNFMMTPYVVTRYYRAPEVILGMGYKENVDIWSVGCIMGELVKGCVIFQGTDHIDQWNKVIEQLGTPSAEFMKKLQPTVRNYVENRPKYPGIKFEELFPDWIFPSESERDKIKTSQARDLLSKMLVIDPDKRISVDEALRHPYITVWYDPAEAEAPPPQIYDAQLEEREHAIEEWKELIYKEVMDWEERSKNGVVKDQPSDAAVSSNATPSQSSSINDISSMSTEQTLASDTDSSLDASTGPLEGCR

For series [3], the target named is T3, Mitogen-activated protein kinase 10 (Homo sapiens, UniProt P53779). The series can be described thus: Binding affinity to human partial length JNK3 (V28 to Q422 residues) expressed in HEK293 cells at <40 uM after 1 hr by Kinomescan method. Type of series: cell-based. Put shortly:
as §1

The target in series [4] is T4, c-Jun N-terminal kinase, JNK (Homo sapiens, UniProt P45983+P53779+P45984). As to the kind of experiment: Inhibition of JNK in human THP1-Blue cells assessed as reduction in LPS-induced NFkappaB/AP1 activation at <40 uM preincubated for 30 mins followed by LPS-stimulation and measured after 24 hrs by quanti-blue staining based alkaline phosphatase reporter gene assay. The format is cell-based. The method, boiled down:
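THP-1Blue monocytes carry a secreted alkaline phosphatase reporter under an NF-κB/AP-1-inducible promoter and were grown in RPMI 1640 with 10% FBS plus Zeocin and blasticidin selection. Cells, 2 × 10^5/well, were pretreated 30 min with compound or DMSO, then given 250 ng/ml LPS for 24 h. Supernatant phosphatase was read with QUANTI-Blue at 655 nm against LPS controls; IC50 calculated.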

For series [5], the target named is T4, c-Jun N-terminal kinase, JNK. As to the kind of experiment: Inhibition of JNK in human MONO-MAC-6 cells assessed as reduction in LPS-induced IL6 production at <40 uM preincubated for 30 mins followed by LPS-stimulation and measured after 24 hrs by ELISA. The format is cell-based. Put shortly:
(§2)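 MonoMac-6 cells, 2 × 10^5/well in medium with 3% endotoxin-free FBS, were pretreated 30 min with compound or DMSO, then stimulated with 250 ng/ml LPS for 24 h. IL-6 in the supernatant was measured by human IL-6 ELISA. IC50 came from percent inhibition vs log concentration (at least five points); triplicate samples, representative of three experiments.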
(In an ELISA, binding on a coated surface is turned into a signal by an enzyme label.)

Series [6] can be described thus: Cytotoxicity against human THP1-Blue cells assessed as effect on cell viability up to 50 uM after 24 hrs by CellTiter-Glo luminescent cell viability assay. Type of series: cell-based. The method, boiled down:
(§3)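 Viability of MonoMac-6 and THP-1Blue cells was tested with compound up to 50 µM for 24 h at 37 °C, 5% CO2. After 30 min equilibration to room temperature, CellTiter-Glo reagent was added and luminescence read. IC50 was derived from percent inhibition vs log concentration, at least five points.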
(ATP-based viability assays read luminescence as a measure of living cells.)

The next series deals with MONO-MAC-6. As to the kind of experiment: Cytotoxicity against human MONO-MAC-6 cells assessed as effect on cell viability up to 50 uM after 24 hrs by CellTiter-Glo luminescent cell viability assay. The format is cell-based. The following applies: mono-mac-6, 24 h. Put shortly: as §3
Series [7] addresses T1, Mitogen-activated protein kinase 8. The series can be described thus: Binding affinity to human full-length JNK1 (M1 to Q384 residues) expressed in HEK293 cells measured after 1 hr by Kinomescan method. Type of series: cell-based. Put shortly:
(§4)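 Competition binding on a phage-display/cell-expressed kinase platform; each compound incubated with kinase 1 h at room temperature. Unbound kinase was captured on an immobilized affinity ligand and quantified by qPCR. N.A. means no inhibition below 40 µM.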

The target in series [8] is T2, Mitogen-activated protein kinase 9. The series can be described thus: Binding affinity to human full-length JNK2 (M1 to Q382 residues) expressed in HEK293 cells measured after 1 hr by Kinomescan method. The format is cell-based. The method, boiled down: as §4
Target sequence in this assay (P45984 whole entry, the tested form may be a part): as the sequence (P45984 whole entry, looked up, the tested form may be a part) above
In series [9] the target is T3, Mitogen-activated protein kinase 10. The series can be described thus: Binding affinity to human partial length JNK3 (V28 to Q422 residues) expressed in HEK293 cells measured after 1 hr by Kinomescan method. Type of series: cell-based. The method, boiled down:
as §4

Series [10] deals with T4, c-Jun N-terminal kinase, JNK. As to the kind of experiment: Inhibition of JNK in human THP1-Blue cells assessed as reduction in LPS-induced NFkappaB/AP1 activation preincubated for 30 mins followed by LPS-stimulation and measured after 24 hrs by quanti-blue staining based alkaline phosphatase reporter gene assay. Type of series: cell-based. On the technique in general: Reporter assays use an easily measured gene product as a stand-in for the process of interest.

Series [11] has the same target. The series can be described thus: Inhibition of JNK in human MONO-MAC-6 cells assessed as reduction in LPS-induced IL6 production preincubated for 30 mins followed by LPS-stimulation and measured after 24 hrs by ELISA. Type of series: cell-based. The method, boiled down:
as §2

The test system of series [12] is Transcription factor AP-1 (Homo sapiens). The series can be described thus: Inhibition of LPS-induced c-Jun phosphorylation at ser73 residues in human MONO-MAC-6 cells at 6.25 to 50 uM preincubated for 30 mins followed by LPS-stimulation and measured after 30 mins by Western blot analysis.
Series [13] addresses T5, High affinity nerve growth factor receptor (Homo sapiens, UniProt P04629). As to the kind of experiment: Binding affinity to human partial length TRKA (G475 to G790 residues) expressed in HEK293 cells measured after 1 hr by Kinomescan method. Type of series: cell-based.
Target sequence in this assay (P04629 whole entry, the tested form may be a part): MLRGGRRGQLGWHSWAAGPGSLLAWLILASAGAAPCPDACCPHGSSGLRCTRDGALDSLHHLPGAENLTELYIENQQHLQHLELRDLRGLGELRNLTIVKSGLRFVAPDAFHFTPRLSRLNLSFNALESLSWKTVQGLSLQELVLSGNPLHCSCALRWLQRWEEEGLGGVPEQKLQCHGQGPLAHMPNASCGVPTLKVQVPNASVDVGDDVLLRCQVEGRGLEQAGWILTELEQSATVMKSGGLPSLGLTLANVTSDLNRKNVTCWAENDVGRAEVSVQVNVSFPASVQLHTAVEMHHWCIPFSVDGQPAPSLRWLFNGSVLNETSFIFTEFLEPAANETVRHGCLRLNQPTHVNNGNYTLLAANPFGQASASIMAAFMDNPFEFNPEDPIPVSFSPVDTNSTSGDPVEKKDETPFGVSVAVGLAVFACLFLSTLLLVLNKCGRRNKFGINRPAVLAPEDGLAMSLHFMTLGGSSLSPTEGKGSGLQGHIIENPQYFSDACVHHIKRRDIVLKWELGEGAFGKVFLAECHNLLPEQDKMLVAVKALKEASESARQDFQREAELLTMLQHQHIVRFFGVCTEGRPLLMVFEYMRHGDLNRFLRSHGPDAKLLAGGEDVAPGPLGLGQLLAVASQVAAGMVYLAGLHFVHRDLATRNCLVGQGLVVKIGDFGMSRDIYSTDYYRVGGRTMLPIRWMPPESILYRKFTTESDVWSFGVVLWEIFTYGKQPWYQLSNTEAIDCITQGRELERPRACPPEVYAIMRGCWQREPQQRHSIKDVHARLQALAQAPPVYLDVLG
Series [14] addresses BDNF/NT-3 growth factors receptor (Homo sapiens, UniProt Q16620). As to the kind of experiment: Binding affinity to human partial length TRKB (Q547 to G838 residues) expressed in HEK293 cells measured after 1 hr by Kinomescan method. Type of series: cell-based.
The target in series [15] is Casein kinase I isoform delta (Homo sapiens) (UniProt P48730). The series can be described thus: Inhibition of ligand binding to human full-length CK1delta (M1 to K409 residues) expressed in bacterial expression system at 10 uM measured after 1 hr by Kinomescan method relative to control. Put shortly:
(§5)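 Binding ran 1 h at room temperature. Kinase not bound to compound was captured by an immobilized affinity ligand and measured by qPCR, in duplicate.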

The target in series [16] is T5, High affinity nerve growth factor receptor. The series can be described thus: Inhibition of ligand binding to human partial length TRKA (G475 to G790 residues) expressed in HEK293 cells at 10 uM measured after 1 hr by Kinomescan method relative to control. Type of series: cell-based. Put shortly: as §5
Target sequence in this assay (P04629 33-796 limits assumed): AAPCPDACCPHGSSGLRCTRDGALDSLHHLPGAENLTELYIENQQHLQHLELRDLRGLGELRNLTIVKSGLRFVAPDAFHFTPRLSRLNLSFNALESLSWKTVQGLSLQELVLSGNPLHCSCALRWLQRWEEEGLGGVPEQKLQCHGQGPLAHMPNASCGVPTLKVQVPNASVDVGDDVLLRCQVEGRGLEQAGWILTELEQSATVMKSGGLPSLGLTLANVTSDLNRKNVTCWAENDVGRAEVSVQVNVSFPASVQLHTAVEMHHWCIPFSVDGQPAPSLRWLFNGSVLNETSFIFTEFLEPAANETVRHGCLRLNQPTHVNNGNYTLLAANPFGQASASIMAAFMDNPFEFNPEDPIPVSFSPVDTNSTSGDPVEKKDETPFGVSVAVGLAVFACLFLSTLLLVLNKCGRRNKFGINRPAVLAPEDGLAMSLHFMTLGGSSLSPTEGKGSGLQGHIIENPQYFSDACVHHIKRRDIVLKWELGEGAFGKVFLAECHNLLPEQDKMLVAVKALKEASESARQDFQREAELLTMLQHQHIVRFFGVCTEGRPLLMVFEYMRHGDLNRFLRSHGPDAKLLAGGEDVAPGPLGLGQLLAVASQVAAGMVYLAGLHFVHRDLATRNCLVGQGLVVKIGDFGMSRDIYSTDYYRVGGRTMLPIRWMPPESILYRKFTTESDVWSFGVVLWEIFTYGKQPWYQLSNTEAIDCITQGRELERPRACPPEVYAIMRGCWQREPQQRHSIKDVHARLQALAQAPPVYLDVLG
Series [17] addresses T1, Mitogen-activated protein kinase 8. The series can be described thus: Inhibition of ligand binding to human full-length JNK1 (M1 to Q384 residues) expressed in HEK293 cells at 10 uM measured after 1 hr by Kinomescan method relative to control. The format is cell-based. Put shortly:
as §5

Series [18] deals with T2, Mitogen-activated protein kinase 9. The series can be described thus: Inhibition of ligand binding to human full-length JNK2 (M1 to Q382 residues) expressed in HEK293 cells at 10 uM measured after 1 hr by Kinomescan method relative to control. The format is cell-based. Put shortly:
as §5
Target sequence in this assay (P45984 whole entry, looked up, the tested form may be a part): as the sequence (P45984 whole entry, looked up, the tested form may be a part) above

In series [19] the target is T3, Mitogen-activated protein kinase 10. The series can be described thus: Inhibition of ligand binding to human partial length JNK3 (V28 to Q422 residues) expressed in HEK293 cells at 10 uM measured after 1 hr by Kinomescan method relative to control. The format is cell-based. Put shortly:
as §5

A short description of series [20]: Lipophilicity, log P of the compound. Type of series: physicochemical. Conditions: octanol/water.

T1 sequence (P45983 whole entry, the tested form may be a part): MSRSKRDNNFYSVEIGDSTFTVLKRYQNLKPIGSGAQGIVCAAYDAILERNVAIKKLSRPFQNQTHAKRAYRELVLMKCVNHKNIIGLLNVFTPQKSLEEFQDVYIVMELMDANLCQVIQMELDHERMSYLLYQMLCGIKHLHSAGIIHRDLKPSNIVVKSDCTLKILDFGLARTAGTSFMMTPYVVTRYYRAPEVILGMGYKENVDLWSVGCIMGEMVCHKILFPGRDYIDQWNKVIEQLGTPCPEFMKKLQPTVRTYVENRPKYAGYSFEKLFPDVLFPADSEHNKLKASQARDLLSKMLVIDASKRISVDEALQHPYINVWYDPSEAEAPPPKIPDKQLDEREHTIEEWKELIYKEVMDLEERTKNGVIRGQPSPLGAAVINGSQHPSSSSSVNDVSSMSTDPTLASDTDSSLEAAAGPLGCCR
T3 sequence (P53779 whole entry, the tested form may be a part): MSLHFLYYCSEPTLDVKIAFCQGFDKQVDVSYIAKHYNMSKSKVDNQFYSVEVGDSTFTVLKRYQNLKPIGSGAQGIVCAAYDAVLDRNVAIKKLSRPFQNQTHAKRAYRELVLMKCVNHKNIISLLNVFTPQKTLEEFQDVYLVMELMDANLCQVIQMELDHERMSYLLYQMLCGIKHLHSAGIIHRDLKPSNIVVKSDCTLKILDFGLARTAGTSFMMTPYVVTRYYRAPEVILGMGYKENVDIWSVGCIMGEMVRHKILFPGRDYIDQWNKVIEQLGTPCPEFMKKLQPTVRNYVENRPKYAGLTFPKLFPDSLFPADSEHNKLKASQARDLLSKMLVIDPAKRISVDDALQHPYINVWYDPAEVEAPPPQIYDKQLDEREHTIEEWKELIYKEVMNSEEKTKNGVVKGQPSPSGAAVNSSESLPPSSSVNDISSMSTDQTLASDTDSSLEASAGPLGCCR
Chain of BDNF/NT-3 growth factors receptor (Q16620 whole entry, the tested form may be a part, canonical isoform): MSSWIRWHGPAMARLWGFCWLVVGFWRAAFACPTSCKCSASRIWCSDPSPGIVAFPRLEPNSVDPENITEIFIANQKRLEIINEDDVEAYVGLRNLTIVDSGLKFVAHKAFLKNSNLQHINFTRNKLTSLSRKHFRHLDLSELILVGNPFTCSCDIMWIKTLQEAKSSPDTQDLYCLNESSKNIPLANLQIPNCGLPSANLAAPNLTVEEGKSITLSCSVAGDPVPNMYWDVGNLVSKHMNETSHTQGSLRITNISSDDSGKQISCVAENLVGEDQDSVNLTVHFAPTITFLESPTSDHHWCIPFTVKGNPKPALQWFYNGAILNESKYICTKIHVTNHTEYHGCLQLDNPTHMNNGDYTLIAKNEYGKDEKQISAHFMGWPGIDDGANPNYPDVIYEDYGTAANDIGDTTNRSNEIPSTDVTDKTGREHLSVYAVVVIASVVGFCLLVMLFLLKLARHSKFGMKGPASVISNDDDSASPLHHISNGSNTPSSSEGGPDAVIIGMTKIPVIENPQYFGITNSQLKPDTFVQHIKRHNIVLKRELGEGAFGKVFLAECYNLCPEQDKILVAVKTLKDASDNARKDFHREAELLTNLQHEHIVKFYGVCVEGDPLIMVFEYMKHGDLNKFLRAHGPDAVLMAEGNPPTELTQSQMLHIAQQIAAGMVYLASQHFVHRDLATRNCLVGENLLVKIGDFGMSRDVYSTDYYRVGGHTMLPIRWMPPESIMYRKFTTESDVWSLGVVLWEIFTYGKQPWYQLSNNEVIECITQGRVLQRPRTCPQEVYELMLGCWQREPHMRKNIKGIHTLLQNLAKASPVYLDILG
Chain of Casein kinase I isoform delta (Homo sapiens) (P48730 whole entry, looked up, the tested form may be a part, canonical isoform): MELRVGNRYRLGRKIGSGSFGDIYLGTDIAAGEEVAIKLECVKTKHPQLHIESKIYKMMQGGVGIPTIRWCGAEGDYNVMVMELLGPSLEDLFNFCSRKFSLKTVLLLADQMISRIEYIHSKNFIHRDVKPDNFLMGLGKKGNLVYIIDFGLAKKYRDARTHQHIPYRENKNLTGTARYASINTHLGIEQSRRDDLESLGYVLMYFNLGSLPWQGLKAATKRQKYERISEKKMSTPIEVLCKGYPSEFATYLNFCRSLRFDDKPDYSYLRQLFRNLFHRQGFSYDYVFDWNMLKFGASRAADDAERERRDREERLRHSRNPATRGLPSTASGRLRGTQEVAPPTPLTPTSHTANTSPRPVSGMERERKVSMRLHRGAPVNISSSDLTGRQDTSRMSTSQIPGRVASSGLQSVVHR

In the case of `CO/N=C1\c2ccccc2-c2nc3ccccc3nc21`, the result in series [1], in [2] and in series [3] was inactive. For the same molecule, the inhibition entry in series [4] and in series [5] was “inactive” each time. Moreover, the Activity entry (in series [6]; in the series on MONO-MAC-6) was “Non-Toxic” each time.
Consider `[Na+].[O-]/N=C1/c2ccccc2-c2nc3ccc(C(F)(F)F)cc3nc21`, for which the result in series [1], in [2] and in [3] was inactive. For the same molecule, the inhibition entry in series [4] and in series [5] was “inactive” in each case. The Activity entry (in series [6]; in the series with MONO-MAC-6) was “Non-Toxic” throughout.
Take `c1ccc(CO/N=C2\c3ccccc3-c3nc4ccccc4nc32)cc1`: the result in series [1], in series [2] and in series [3] was inactive. Moreover, the inhibition entry in series [4] and in [5] was “inactive” each time. Besides, the Activity result (in [6]; in the series with MONO-MAC-6) was “Non-Toxic” each time.
On to `CCOC(=O)CO/N=C1\c2ccccc2-c2nc3ccccc3nc21`, for which the values for the Kd in [7], in series [8] and in series [9] were 0.022 µM, 0.735 µM and 0.076 µM, respectively. Besides, the concentration for half-maximal inhibition (IC50) in [10] came out at 2.5 µM; in series [11] it was 3.3 µM. Further, the inhibition entry in [10] and in series [11] was “Dose-dependent effect” in each case. For the same molecule, the Activity entry (in [6]; in the series with MONO-MAC-6) was “Non-Toxic” throughout. Moreover, the inhibition entry in series [12] was “Active”.
For the molecule `O=C1c2ccccc2-n2c1nc1ccccc1c2=O` [TRYPTANTHRIN], the values for the equilibrium dissociation constant (Kd) in series [7], in series [13] and in series [14] were 23 µM, 9.2 µM and 7.2 µM, respectively. Besides, the result in series [2] and in [3] was inactive.
Consider `C=CCO/N=C1\c2ccccc2-c2nc3ccccc3nc21`, for which the outcome in [1], in series [2] and in series [3] was inactive. The inhibition result in [4] and in series [5] was “inactive” throughout. In addition, the Activity result (in series [6]; in the series with MONO-MAC-6) was “Non-Toxic” each time.
As to `O=c1c2ccccc2nc2n1-c1ccccc1/C2=N\O`, the inhibition is greater than 90% in series [15]; greater than 90% in [16]; greater than 90% in [17]; greater than 90% in series [18]; greater than 90% in [19]; “Dose-dependent effect” in [10]. The inhibition result in series [11] was “Dose-dependent effect”. In series [13], this molecule came in with a dissociation constant Kd of 1.1 µM. In addition, in series [20], the lipophilicity (logP) stood at 2.92.
In series [20], `O/N=C1\c2ccccc2-c2nc3ccccc3nc21` yielded a logP of 4.04.
For the molecule `CCO/N=C1\c2ccccc2-c2nc3ccccc3nc21`, the result in [1], in series [2] and in series [3] was inactive. Also, the inhibition entry in series [4] and in series [5] was “inactive” throughout. For the same molecule, the Activity result (in series [6]; in the series with MONO-MAC-6) was “Non-Toxic” throughout.
For `CC(C)CO/N=C1\c2ccccc2-c2nc3ccccc3nc21`, the outcome in series [1], in [2] and in series [3] was inactive. Also, the inhibition result in series [4] and in [5] was “inactive” throughout. Further, the Activity result (in series [6]; with MONO-MAC-6) was “Non-Toxic” throughout.

Broadly, the inhibition is how much of the control response was suppressed. What is called Kd is the concentration at which binding is half-saturated. A higher Kd goes with weaker binding. As usually defined, the IC50 is the concentration that gives 50% inhibition. In general, logP refers to the decadic logarithm of the partition coefficient of the neutral form, usually between octanol and water. High values mean higher lipophilicity, low ones lower lipophilicity.
